# Experimental data published in ChEMBL document CHEMBL1141001, “Synthesis of trans-caffeate analogues and their bioactivities against HIV-1 integrase and cancer cell lines” (Bioorg Med Chem Lett, 2008).
# Tests used:
# [1] = molecular target: Human immunodeficiency virus type 1 integrase (Human immunodeficiency virus 1, UniProt Q7ZJM1); test: Inhibition of HIV1 integrase by ELISA
# In short: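 HIV-1 integrase activity was read out by ELISA, and inhibition was expressed as an IC50.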
# [2] = Cytotoxicity against human BCG823 cells by MTT assay; type: functional, cell-based
# [3] = system: MCF7; test: Cytotoxicity against human MCF7 cells by MTT assay; type: functional, cell-based
# [4] = system: A549; test: Cytotoxicity against human A549 cells by MTT assay; type: functional, cell-based
# [5] = system: BEL-7404 (Homo sapiens); test: Cytotoxicity against human BEL-7404 cells by MTT assay
# Human immunodeficiency virus type 1 integrase, sequence (Q7ZJM1 whole entry): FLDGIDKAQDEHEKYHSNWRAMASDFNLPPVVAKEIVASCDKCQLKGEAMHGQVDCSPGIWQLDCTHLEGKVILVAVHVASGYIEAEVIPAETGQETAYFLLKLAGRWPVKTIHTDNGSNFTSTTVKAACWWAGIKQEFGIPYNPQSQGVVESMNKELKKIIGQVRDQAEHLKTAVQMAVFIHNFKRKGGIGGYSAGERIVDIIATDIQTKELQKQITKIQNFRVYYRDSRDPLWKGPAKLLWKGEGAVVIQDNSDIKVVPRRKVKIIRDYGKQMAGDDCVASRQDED
SMILES,IC50 [1] [µM],IC50 [2] [µM],IC50 [3] [µM],IC50 [4] [µM],IC50 [5] [µM]
O=C(/C=C/c1ccc(O)c(O)c1)Oc1ccccc1,> 100,56.6,5.9,75.9,44.3
COc1c(O)ccc(/C=C/C(=O)O)c1[N+](=O)[O-],> 100,–,–,–,–
COc1cc(/C=C/C(=O)O)cc([N+](=O)[O-])c1O,> 100,–,–,–,–
CC1(C)C2CCC1(C)C(OC(=O)/C=C/c1ccc(O)c(O)c1[N+](=O)[O-])C2 (stereo not drawn),13.5,117,40.7,52.9,28.7
COC(=O)/C=C/c1ccc(O)c(O)c1 [METHYLCAFFEATE],> 100,–,–,–,–
COc1c(O)ccc(/C=C/C(=O)OCCc2ccccc2)c1[N+](=O)[O-],> 100,–,–,–,–
COc1cc(/C=C/C(=O)O)cc(Cl)c1O,> 100,–,–,–,–
COc1cc(/C=C/C(=O)OC2CC3CCC2(C)C3(C)C)cc([N+](=O)[O-])c1O (stereo not drawn),> 100,–,–,–,–
O=C(/C=C/c1ccc(O)c(O)c1)OCc1ccccc1 [BENZYL CAFFEATE],> 100,48.1,14.1,27.3,17.4
COc1cc(/C=C/C(=O)O)cc(Br)c1O,> 100,–,–,–,–
O=C(O)/C=C/c1ccc(O)c(O)c1[N+](=O)[O-],> 100,–,–,–,–
CCCCCCCCCCCCCCCCCCOC(=O)/C=C/c1ccc(O)c(O)c1,> 100,–,–,–,–
COc1cc(/C=C/C(=O)OC2CC3CCC2(C)C3(C)C)cc(Br)c1O (stereo not drawn),> 100,–,–,–,–
O=C(/C=C/c1ccc(O)c(O)c1[N+](=O)[O-])OCCc1ccccc1,> 100,27.8,28.8,8.7,10.2
CCCCCCCOC(=O)/C=C/c1ccc(O)c(O)c1,> 100,–,–,–,–
O=C(/C=C/c1ccc(O)c(O)c1)OC1CCCCC1,> 100,97.6,30.3,89.3,15.5
COc1cc(/C=C/C(=O)OCCc2ccccc2)cc(Cl)c1O,> 100,–,–,–,–
CCOC(=O)/C=C/c1ccc(O)c(O)c1 [ETHYL CAFFEATE],> 100,–,–,–,–
CCCCCCCCOC(=O)/C=C/c1ccc(O)c(O)c1,> 100,–,–,–,–
CC(C)(C)OC(=O)/C=C/c1ccc(O)c(O)c1,> 100,–,–,–,–

SMILES,IC50 [1] [µM],IC50 [2] [µM],IC50 [3] [µM],IC50 [4] [µM],IC50 [5] [µM]
COc1cc(/C=C/C(=O)OCCc2ccccc2)cc(Br)c1O,> 100,> 300,> 300,> 300,> 300
COc1c(O)ccc(/C=C/C(=O)OC2CC3CCC2(C)C3(C)C)c1[N+](=O)[O-] (stereo not drawn),> 100,32.1,62.3,21.1,6.6
C#CCOC(=O)/C=C/c1ccc(O)c(O)c1,> 100,–,–,–,–
CC(C)(COC(=O)/C=C/c1ccc(O)c(O)c1)[N+](=O)[O-],> 100,–,–,–,–
COc1cc(/C=C/C(=O)OCCc2ccccc2)cc([N+](=O)[O-])c1O,> 100,> 300,> 300,> 300,> 300
O=C(/C=C/c1ccc(O)c(O)c1)Oc1ccc2ccccc2c1,> 100,59.8,12.8,50,58.1
O=C(/C=C/c1ccc(O)c(O)c1)OCCc1ccccc1 [CAFFEIC ACID PHENETHYL ESTER],> 100,44.6,26.7,83.6,5.5
COc1cc(/C=C/C(=O)O)ccc1O [FERULATE],> 100,–,–,–,–
CC1(C)C2CCC1(C)C(OC(=O)/C=C/c1cc(O)c(O)c([N+](=O)[O-])c1)C2 (stereo not drawn),> 100,–,–,–,–
CCC(C)OC(=O)/C=C/c1ccc(O)c(O)c1 (stereo not drawn),> 100,–,–,–,–
O=C(O)/C=C/c1cc(O)c(O)c([N+](=O)[O-])c1,26.8,–,–,–,–
CCCCOC(=O)/C=C/c1ccc(O)c(O)c1 [BUTYL CAFFEATE],> 100,–,–,–,–
C=CCOC(=O)/C=C/c1ccc(O)c(O)c1,> 100,–,–,–,–
O=C(/C=C/c1cc(O)c(O)c([N+](=O)[O-])c1)OCCc1ccccc1,25,22.9,12.3,11.4,59.7
CC1(C)C2CCC1(C)C(OC(=O)/C=C/c1ccc(O)c(O)c1)C2 (stereo not drawn),19.9,101,> 300,19.5,28.2
CCCCCCC(C)OC(=O)/C=C/c1ccc(O)c(O)c1 (stereo not drawn),> 100,–,–,–,–
COc1cc(/C=C/C(=O)OC2CC3CCC2(C)C3(C)C)cc(Cl)c1O (stereo not drawn),> 100,–,–,–,–
CCCOC(=O)/C=C/c1ccc(O)c(O)c1,> 100,–,–,–,–
CC(C)OC(=O)/C=C/c1ccc(O)c(O)c1,> 100,–,–,–,–
O=C(O)/C=C/c1ccc(O)c(O)c1 [CAFFEIC ACID],> 100,–,–,–,–
